The term inhibition denotes the percentage by which the read-out fell short of the control. The term IC50 denotes the concentration that inhibits the measured activity by half.

Among the data in ChEMBL document CHEMBL4823317, “Synthesis, in vitro cytotoxicity and biological evaluation of twenty novel 1,3-benzenedisulfonyl piperazines as antiplatelet agents” (Bioorg Med Chem, 2021) are inhibition, IC50 and viability values, retold here.

The test system of the first data set is Blood. Put plainly: Anti-platelet aggregation activity in rabbit venous blood assessed as inhibition of ADP-induced aggregation at 1.3 uM pre-treated for 2 mins followed by ADP addition by Born turbidimetric method relative to control. The settings on record: Oryctolagus cuniculus. In kind it is functional. A digest of the protocol: (§1)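 Platelet-rich plasma from male rabbit (2–3 kg) ear-vein blood, citrate anticoagulated (3.8%, 9:1), spun 1000 rpm 10 min at room temperature; platelet-poor plasma (3000 rpm 10 min) as blank. Compound at 1.3 µM, from DMSO solution (DMSO 0.5% v/v vehicle control), preincubated 2 min in PRP before inducer. Inhibition% = (1 − D/S) × 100, where S is aggregation with solvent.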
Turning to `COc1ccc(S(=O)(=O)N2CCN(c3cccc(C)c3)CC2)cc1S(=O)(=O)N1CCN(c2cccc(C)c2)CC1`, the inhibition at 1.3 µM was determined as 21.1%.
Still for that read-out and setting: next, `COc1ccc(S(=O)(=O)N2CCN(Cc3ccccc3)CC2)cc1S(=O)(=O)N1CCN(Cc2ccccc2)CC1`: 33.2%; `COc1ccc(C(=O)NCc2cccnc2)cc1C(=O)NCc1cccnc1` [PICOTAMIDE]: 45.5%; `CC(=O)Oc1ccccc1C(=O)O` [ASPIRIN]: 46.3%.
For `CCOc1ccc(S(=O)(=O)N2CCN(c3ccccc3C)CC2)cc1S(=O)(=O)N1CCN(c2ccccc2C)CC1`, the inhibition at 1.3 µM was 28.9%.
For the compound `CCOc1ccc(S(=O)(=O)N2CCN(c3ccccc3)CC2)cc1S(=O)(=O)N1CCN(c2ccccc2)CC1`, the inhibition at 1.3 µM was determined as 40.1%.
Take `CCOc1ccc(S(=O)(=O)N2CCN(C(C)C)CC2)cc1S(=O)(=O)N1CCN(C(C)C)CC1`: the inhibition at 1.3 µM stood at 36.4%.
Turning to `COc1ccc(S(=O)(=O)N2CCN(c3ccc(C)cc3)CC2)cc1S(=O)(=O)N1CCN(c2ccc(C)cc2)CC1`, the inhibition at 1.3 µM amounted to 30.4%.
As to `COc1ccc(S(=O)(=O)N2CCN(c3ccccc3F)CC2)cc1S(=O)(=O)N1CCN(c2ccccc2F)CC1`, the inhibition at 1.3 µM turned out to be 28%.
On to `CCOc1ccc(S(=O)(=O)N2CCN(c3cccc(C)c3)CC2)cc1S(=O)(=O)N1CCN(c2cccc(C)c2)CC1`, for which the inhibition at 1.3 µM stood at 50.3%.
Consider `CCOc1ccc(S(=O)(=O)N2CCN(Cc3ccccc3)CC2)cc1S(=O)(=O)N1CCN(Cc2ccccc2)CC1`, for which the inhibition at 1.3 µM was found to be 24%.

In the next data set the test system is Blood. Put plainly: Anti-platelet aggregation activity in rabbit venous blood assessed as inhibition of ADP-induced aggregation pre-treated for 2 mins followed by ADP addition by Born turbidimetric method. Format: functional, tissue-based. The settings on record: Oryctolagus cuniculus. A digest of the protocol:
(§2)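 Rabbit PRP Born turbidimetry with the same 2 min compound preincubation. ADP or arachidonic acid as inducer. Compounds tested at 1.3, 0.65 and 0.325 µM. Inhibition% = (1 − D/S) × 100 versus the solvent control, and IC50 calculated from these inhibition rates.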
As to `COc1ccc(S(=O)(=O)N2CCN(Cc3ccccc3)CC2)cc1S(=O)(=O)N1CCN(Cc2ccccc2)CC1`, the concentration for half-maximal inhibition (IC50) is 1150 nM.
Turning to `COc1ccc(C(=O)NCc2cccnc2)cc1C(=O)NCc1cccnc1` [PICOTAMIDE], the IC50 stood at 470 nM.
As to `CC(=O)Oc1ccccc1C(=O)O` [ASPIRIN], the IC50 is 440 nM.
With `CCOc1ccc(S(=O)(=O)N2CCN(c3ccccc3)CC2)cc1S(=O)(=O)N1CCN(c2ccccc2)CC1`, the IC50 worked out at 910 nM.
On to `CCOc1ccc(S(=O)(=O)N2CCN(C(C)C)CC2)cc1S(=O)(=O)N1CCN(C(C)C)CC1`, for which the concentration for half-maximal inhibition (IC50) amounted to 800 nM.
Regarding `CCOc1ccc(S(=O)(=O)N2CCN(c3cccc(C)c3)CC2)cc1S(=O)(=O)N1CCN(c2cccc(C)c2)CC1`, the IC50 came to 450 nM.

A further data set relates to Blood. Put plainly: Anti-platelet aggregation activity in rabbit venous blood assessed as inhibition of arachidonic acid-induced aggregation at 1.3 uM pre-treated for 2 mins followed by ADP addition by Born turbidimetric method relative to control. In kind it is functional. Conditions: Oryctolagus cuniculus. The essentials: as §1
Consider `COc1ccc(S(=O)(=O)N2CCN(c3cccc(C)c3)CC2)cc1S(=O)(=O)N1CCN(c2cccc(C)c2)CC1`, for which the inhibition at 1.3 µM amounted to 33.7%.
As for `COc1ccc(S(=O)(=O)N2CCN(Cc3ccccc3)CC2)cc1S(=O)(=O)N1CCN(Cc2ccccc2)CC1`, the inhibition at 1.3 µM was 38.5%.
Still for that read-out and setting: under `COc1ccc(C(=O)NCc2cccnc2)cc1C(=O)NCc1cccnc1` [PICOTAMIDE] stands 37.1%; under `CC(=O)Oc1ccccc1C(=O)O` [ASPIRIN], 38.5%.
For `CCOc1ccc(S(=O)(=O)N2CCN(c3ccccc3C)CC2)cc1S(=O)(=O)N1CCN(c2ccccc2C)CC1`, the inhibition at 1.3 µM turned out to be 33.1%.
Regarding `CCOc1ccc(S(=O)(=O)N2CCN(c3ccccc3)CC2)cc1S(=O)(=O)N1CCN(c2ccccc2)CC1`, the inhibition at 1.3 µM was found to be 23.6%.
The same measure, in the same setting: under `CCOc1ccc(S(=O)(=O)N2CCN(C(C)C)CC2)cc1S(=O)(=O)N1CCN(C(C)C)CC1` stands 24.9%; under `COc1ccc(S(=O)(=O)N2CCN(c3ccc(C)cc3)CC2)cc1S(=O)(=O)N1CCN(c2ccc(C)cc2)CC1`, 34.1%.
As to `COc1ccc(S(=O)(=O)N2CCN(c3ccccc3F)CC2)cc1S(=O)(=O)N1CCN(c2ccccc2F)CC1`, the inhibition at 1.3 µM came to 40.6%.
Still for that read-out and setting: under `CCOc1ccc(S(=O)(=O)N2CCN(c3cccc(C)c3)CC2)cc1S(=O)(=O)N1CCN(c2cccc(C)c2)CC1` stands 34.8%; under `CCOc1ccc(S(=O)(=O)N2CCN(Cc3ccccc3)CC2)cc1S(=O)(=O)N1CCN(Cc2ccccc2)CC1`, 20.1%.

In a further data set the test system is Blood. Nature of the data set: Anti-platelet aggregation activity in rabbit venous blood assessed as inhibition of arachidonic acid-induced aggregation pre-treated for 2 mins followed by ADP addition by Born turbidimetric method. Format: functional, tissue-based. Conditions: Oryctolagus cuniculus. The essentials:
as §2
Turning to `COc1ccc(S(=O)(=O)N2CCN(c3cccc(C)c3)CC2)cc1S(=O)(=O)N1CCN(c2cccc(C)c2)CC1`, the IC50 came out at 710 nM.
Regarding `COc1ccc(S(=O)(=O)N2CCN(Cc3ccccc3)CC2)cc1S(=O)(=O)N1CCN(Cc2ccccc2)CC1`, the IC50 was determined as 330 nM.
Same read-out and setting: next, `COc1ccc(C(=O)NCc2cccnc2)cc1C(=O)NCc1cccnc1` [PICOTAMIDE]: 340 nM; `CC(=O)Oc1ccccc1C(=O)O` [ASPIRIN]: 430 nM.
For the compound `CCOc1ccc(S(=O)(=O)N2CCN(c3ccccc3C)CC2)cc1S(=O)(=O)N1CCN(c2ccccc2C)CC1`, the IC50 turned out to be 650 nM.
Consider `COc1ccc(S(=O)(=O)N2CCN(c3ccc(C)cc3)CC2)cc1S(=O)(=O)N1CCN(c2ccc(C)cc2)CC1`, for which the half-maximal inhibitory concentration (IC50) worked out at 680 nM.
Same read-out and setting: next, `COc1ccc(S(=O)(=O)N2CCN(c3ccccc3F)CC2)cc1S(=O)(=O)N1CCN(c2ccccc2F)CC1`: 480 nM; `CCOc1ccc(S(=O)(=O)N2CCN(c3cccc(C)c3)CC2)cc1S(=O)(=O)N1CCN(c2cccc(C)c2)CC1`: 430 nM.

Another data set has as its system Blood. Nature of the data set: Anti-platelet aggregation activity in rabbit venous blood assessed as inhibition of collagen-induced aggregation at 1.3 uM pre-treated for 2 mins followed by ADP addition by Born turbidimetric method relative to control. Format: functional. The settings on record: Oryctolagus cuniculus. The essentials: as §1
With `COc1ccc(S(=O)(=O)N2CCN(c3cccc(C)c3)CC2)cc1S(=O)(=O)N1CCN(c2cccc(C)c2)CC1`, the inhibition at 1.3 µM came to 54.2%.
Take `COc1ccc(S(=O)(=O)N2CCN(Cc3ccccc3)CC2)cc1S(=O)(=O)N1CCN(Cc2ccccc2)CC1`: the inhibition at 1.3 µM was 22.8%.
As for `COc1ccc(C(=O)NCc2cccnc2)cc1C(=O)NCc1cccnc1` [PICOTAMIDE], the inhibition at 1.3 µM was 49.2%.
As to `CC(=O)Oc1ccccc1C(=O)O` [ASPIRIN], the inhibition at 1.3 µM worked out at 49.1%.
In the case of `CCOc1ccc(S(=O)(=O)N2CCN(c3ccccc3C)CC2)cc1S(=O)(=O)N1CCN(c2ccccc2C)CC1`, the inhibition at 1.3 µM turned out to be 41.6%.
`CCOc1ccc(S(=O)(=O)N2CCN(c3ccccc3)CC2)cc1S(=O)(=O)N1CCN(c2ccccc2)CC1`: the inhibition at 1.3 µM came out at 26.9%.
As for `CCOc1ccc(S(=O)(=O)N2CCN(C(C)C)CC2)cc1S(=O)(=O)N1CCN(C(C)C)CC1`, the inhibition at 1.3 µM came to 39%.
Take `COc1ccc(S(=O)(=O)N2CCN(c3ccc(C)cc3)CC2)cc1S(=O)(=O)N1CCN(c2ccc(C)cc2)CC1`: the inhibition at 1.3 µM was determined as 32.6%.
For `COc1ccc(S(=O)(=O)N2CCN(c3ccccc3F)CC2)cc1S(=O)(=O)N1CCN(c2ccccc2F)CC1`, the inhibition at 1.3 µM amounted to 28.8%.
Still for that read-out and setting: under `CCOc1ccc(S(=O)(=O)N2CCN(c3cccc(C)c3)CC2)cc1S(=O)(=O)N1CCN(c2cccc(C)c2)CC1` stands 48.8%; under `CCOc1ccc(S(=O)(=O)N2CCN(Cc3ccccc3)CC2)cc1S(=O)(=O)N1CCN(Cc2ccccc2)CC1`, 49.8%.

Test system in a further data set: not listed separately
Nature of the data set: Cytotoxicity against mouse L929 cells assessed as cell survival at 10 uM incubated for 48 hrs by CCK-8 assay relative to control. Format: cell-based. Conditions: read-out: Activity. The essentials: (§3)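 L929 mouse fibroblasts seeded at 10,000 cells/well in RPMI-1640 and allowed to attach 24 h at 37 °C. Compounds then added at 10 and 100 µM for 48 h at 37 °C. Medium replaced with fresh medium, CCK-8 added, 30 min further incubation, absorbance read at 450 nm. Viability = Abs(test)/Abs(control) × 100%.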
On the technique in general: Formazan colour is commonly taken as a measure of viable cells.
With `COc1ccc(S(=O)(=O)N2CCN(c3cccc(C)c3)CC2)cc1S(=O)(=O)N1CCN(c2cccc(C)c2)CC1`, the viability at 48 h, 10 µM stood at 85.2%.
In the case of `COc1ccc(S(=O)(=O)N2CCN(Cc3ccccc3)CC2)cc1S(=O)(=O)N1CCN(Cc2ccccc2)CC1`, the viability at 48 h, 10 µM was 55.6%.
Same read-out and setting: next, `COc1ccc(S(=O)(=O)N2CCN(c3ccccc3F)CC2)cc1S(=O)(=O)N1CCN(c2ccccc2F)CC1`: 77.8%.
The same measure, in the same setting: next, `CCOc1ccc(S(=O)(=O)N2CCN(c3cccc(C)c3)CC2)cc1S(=O)(=O)N1CCN(c2cccc(C)c2)CC1`: 56.6%; `CCOc1ccc(S(=O)(=O)N2CCN(Cc3ccccc3)CC2)cc1S(=O)(=O)N1CCN(Cc2ccccc2)CC1`: 55.6%.

Test system in another data set: not listed separately
Put plainly: Cytotoxicity against mouse L929 cells assessed as cell survival at 100 uM incubated for 48 hrs by CCK-8 assay relative to control. In kind it is cell-based. Conditions: read-out: Activity. A digest of the protocol:
as §3
As for `COc1ccc(S(=O)(=O)N2CCN(c3cccc(C)c3)CC2)cc1S(=O)(=O)N1CCN(c2cccc(C)c2)CC1`, the viability at 48 h, 100 µM was 66.7%.
Consider `COc1ccc(S(=O)(=O)N2CCN(Cc3ccccc3)CC2)cc1S(=O)(=O)N1CCN(Cc2ccccc2)CC1`, for which the viability at 48 h, 100 µM is 22.2%.
In the case of `COc1ccc(S(=O)(=O)N2CCN(c3ccccc3F)CC2)cc1S(=O)(=O)N1CCN(c2ccccc2F)CC1`, the viability at 48 h, 100 µM was found to be 66.7%.
With `CCOc1ccc(S(=O)(=O)N2CCN(c3cccc(C)c3)CC2)cc1S(=O)(=O)N1CCN(c2cccc(C)c2)CC1`, the viability at 48 h, 100 µM stood at 33.3%.
Consider `CCOc1ccc(S(=O)(=O)N2CCN(Cc3ccccc3)CC2)cc1S(=O)(=O)N1CCN(Cc2ccccc2)CC1`, for which the viability at 48 h, 100 µM is 22.2%.
